For 32 molecules, IC50, Ki and Ratio IC50 results are on record in ChEMBL document CHEMBL1944519 (Bioorg Med Chem, 2012).

The IC50 is the point on the concentration scale where inhibition reaches its midpoint. Lower therefore signals greater potency in that assay. The term Ki denotes a measure of affinity in units of concentration, obtained from inhibition or displacement. The low end stands for a stronger hold on the target, the high end for a looser hold on the target.

Structures are written as SMILES.

Assay [1] has as its target T1, Steryl-sulfatase (Homo sapiens, UniProt P08842).
T1 sequence (P08842 whole entry): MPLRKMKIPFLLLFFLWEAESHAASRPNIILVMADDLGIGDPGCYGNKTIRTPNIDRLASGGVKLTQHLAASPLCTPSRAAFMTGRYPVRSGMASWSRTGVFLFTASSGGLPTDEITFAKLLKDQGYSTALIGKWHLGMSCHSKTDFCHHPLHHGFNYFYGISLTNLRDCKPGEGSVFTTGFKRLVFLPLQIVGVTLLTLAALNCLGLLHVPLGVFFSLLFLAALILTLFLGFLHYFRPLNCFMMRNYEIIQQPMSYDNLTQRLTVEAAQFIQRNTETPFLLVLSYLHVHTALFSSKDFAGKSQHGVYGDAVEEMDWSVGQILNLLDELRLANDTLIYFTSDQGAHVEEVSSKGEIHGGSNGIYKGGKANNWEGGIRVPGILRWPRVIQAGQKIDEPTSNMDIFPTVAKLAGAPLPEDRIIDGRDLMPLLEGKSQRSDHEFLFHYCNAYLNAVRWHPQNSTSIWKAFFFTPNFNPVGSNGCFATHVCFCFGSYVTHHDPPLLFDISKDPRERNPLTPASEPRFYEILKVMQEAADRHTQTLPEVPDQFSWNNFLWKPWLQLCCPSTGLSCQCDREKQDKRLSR
As to the kind of experiment: Inhibition of steroid sulfatase using 4-methylumbelliferyl sulfate as substrate after 10 mins by spectrofluorimeter plate reader. The method in brief:
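Human placental STS, purified, used at 10 nM final with 200 μM 4-MUS (Km level). Assay buffer 0.1 M Tris-HCl pH 7.0, 0.01% Triton X-100, 5% DMSO, 25 °C. Inhibitor dilutions in DMSO/Tris (1:1), enzyme added last. 4-MU release read by fluorescence (ex 360, em 460) over 10 min, in triplicate. IC50 from percent activity vs log[I], fitted with a slope-factor equation plus background term.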

Assay [2] has as its target T1, Steryl-sulfatase. As to the kind of experiment: Inhibition of steroid sulfatase using 4-methylumbelliferyl sulfate as substrate by Lineweaver-Burk plot analysis. The method in brief:
(§1)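 Kinetics used purified human placental STS at 10 nM final, 25 °C. Inhibitor was fixed at 75, 50 or 25 nM final (plus an inhibitor-free control) against 4-MUS from 83.3 to 500 μM final, in 0.1 M Tris-HCl pH 7.0. Initial rates (RFU/s) were measured by fluorescence in triplicate and plotted as Lineweaver–Burk. Slopes and intercepts were replotted with mixed-type equations to give Ki and αKi.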

For assay [3], the target named is T1, Steryl-sulfatase. The assay is described as follows: Mixed type inhibition of steroid sulfatase using 4-methylumbelliferyl sulfate as substrate by Lineweaver-Burk plot analysis. The method in brief:
as §1

The target in assay [4] is T2, Steryl-sulfatase (Homo sapiens) (UniProt P08842).
T2 sequence (whole entry): T1 sequence (P08842 whole entry)
The assay is described as follows: Ratio of 17beta-3'-trifluoromethylbenzylest radiol IC50 to compound IC50 for steroid sulfatase.

On to `C[C@]12CC[C@@H]3c4ccc(O)cc4CC[C@H]3[C@@H]1CC[C@@H]2NS(=O)(=O)c1ccc(Oc2ccccc2)cc1`, for which it took 39 nM to reach half-maximal inhibition in assay [1] (IC50). For `C[C@]12CC[C@@H]3c4ccc(O)cc4CC[C@H]3[C@@H]1CC[C@@H]2NS(=O)(=O)c1ccc(Cl)cc1`, in assay [1], 271 nM corresponded to half-maximal inhibition (IC50). Same read-out and setting: the figure for `Cc1ccc(S(=O)(=O)N[C@@H]2CC[C@H]3[C@@H]4CCc5cc(O)ccc5[C@H]4CC[C@]23C)cc1` is 341 nM.

`C[C@]12CC[C@@H]3c4ccc(O)cc4CC[C@H]3[C@@H]1CC[C@@H]2NS(=O)(=O)c1cccc(F)c1` returned an IC50 in assay [1] of 112 nM. The same measure, in the same setting: the figure for `C[C@]12CC[C@@H]3c4ccc(O)cc4CC[C@H]3[C@@H]1CC[C@@H]2NS(=O)(=O)c1ccc(F)cc1` is 479 nM; for `CC(C)(C)c1ccc(S(=O)(=O)N[C@H]2CC[C@H]3[C@@H]4CCc5cc(O)ccc5[C@H]4CC[C@]23C)cc1` it is 18 nM; for `C[C@]12CC[C@@H]3c4ccc(O)cc4CC[C@H]3[C@@H]1CC[C@@H]2NS(=O)(=O)c1cccc(OC(F)(F)F)c1` it is 74 nM.

As for `C[C@]12CC[C@@H]3c4ccc(O)cc4CC[C@H]3[C@@H]1CC[C@@H]2NS(=O)(=O)c1ccc(-c2ccccc2)cc1`, the IC50 in assay [1] came out at 9 nM. Same read-out and setting: the result for `C[C@]12CC[C@@H]3c4ccc(O)cc4CC[C@H]3[C@@H]1CC[C@@H]2NS(=O)(=O)c1ccc2ccccc2c1` reads 20 nM; that for `CCCc1ccc(S(=O)(=O)N[C@H]2CC[C@H]3[C@@H]4CCc5cc(O)ccc5[C@H]4CC[C@]23C)cc1`, 44 nM; that for `C[C@]12CC[C@@H]3c4ccc(O)cc4CC[C@H]3[C@@H]1CC[C@@H]2NS(=O)(=O)c1ccccc1`, 343 nM.

As to `C[C@]12CC[C@@H]3c4ccc(O)cc4CC[C@H]3[C@@H]1CC[C@@H]2NS(=O)(=O)c1cccc(Cl)c1`, in assay [1], the IC50 is 67 nM. The same measure, in the same setting: the figure for `C[C@]12CC[C@@H]3c4ccc(O)cc4CC[C@H]3[C@@H]1CC[C@@H]2NS(=O)(=O)c1ccccc1Br` is 493 nM; for `CCCCc1ccc(S(=O)(=O)N[C@H]2CC[C@H]3[C@@H]4CCc5cc(O)ccc5[C@H]4CC[C@]23C)cc1` it is 26 nM; for `C[C@]12CC[C@@H]3c4ccc(O)cc4CC[C@H]3[C@@H]1CC[C@@]2(O)Cc1cccc(C(F)(F)F)c1` it is 126 nM. Still for that read-out and setting: the result for `C[C@]12CC[C@@H]3c4ccc(O)cc4CC[C@H]3[C@@H]1CC[C@@H]2NS(=O)(=O)c1ccc(C(F)(F)F)cc1` reads 73 nM; that for `C[C@]12CC[C@@H]3c4ccc(O)cc4CC[C@H]3[C@@H]1CC[C@@]2(O)Cc1ccc(-c2ccccc2)cc1`, 35 nM; that for `CC(C)c1ccc(S(=O)(=O)N[C@H]2CC[C@H]3[C@@H]4CCc5cc(O)ccc5[C@H]4CC[C@]23C)cc1`, 62 nM. The same measure, in the same setting: the figure for `C[C@]12CC[C@@H]3c4ccc(O)cc4CC[C@H]3[C@@H]1CC[C@@]2(O)Cc1ccc2ccccc2c1` is 120 nM.

As for `C[C@]12CC[C@@H]3c4ccc(O)cc4CC[C@H]3[C@@H]1CC[C@@H]2NS(=O)(=O)c1cccc(Br)c1`, the Ki in assay [2] and in assay [3] was 23 nM each time. Besides, the IC50 in assay [1] turned out to be 25 nM. In turn, `C[C@]12CC[C@@H]3c4ccc(O)cc4CC[C@H]3[C@@H]1CC[C@@H]2NC(=O)c1cccc(C(F)(F)F)c1` came in with a concentration for half-maximal inhibition (IC50) in assay [1] of 749 nM. Same read-out and setting: the figure for `C[C@]12CC[C@@H]3c4ccc(O)cc4CC[C@H]3[C@@H]1CC[C@@H]2NS(=O)(=O)c1cccc([N+](=O)[O-])c1` is 90 nM; for `Cc1ccc(CS(=O)(=O)N[C@H]2CC[C@H]3[C@@H]4CCc5cc(O)ccc5[C@H]4CC[C@]23C)cc1` it is 261 nM; for `Cc1cccc(S(=O)(=O)N[C@H]2CC[C@H]3[C@@H]4CCc5cc(O)ccc5[C@H]4CC[C@]23C)c1` it is 65 nM. In assay [1], `C[C@]12CC[C@@H]3c4ccc(O)cc4CC[C@H]3[C@@H]1CC[C@@H]2NS(=O)(=O)c1cccc(C#N)c1` had an IC50 of 137 nM.

On to `CCCCCc1ccc(S(=O)(=O)N[C@H]2CC[C@H]3[C@@H]4CCc5cc(O)ccc5[C@H]4CC[C@]23C)cc1`, for which it took 51 nM to reach half-maximal inhibition in assay [1] (IC50). Compared with the last molecule, the IC50 is about 2.7-fold lower.

Molecule `C[C@]12CC[C@@H]3c4ccc(O)cc4CC[C@H]3[C@@H]1CC[C@@H]2NS(=O)(=O)c1cccc(C(F)(F)F)c1` came in with an IC50 in assay [1] of 23 nM. For the same molecule, in assay [4], the Ratio IC50 was 6. For the molecule `C[C@]12CC[C@@H]3c4ccc(O)cc4CC[C@H]3[C@@H]1CC[C@@H]2NS(=O)(=O)Cc1ccccc1`, in assay [1], it took 364 nM to reach half-maximal inhibition (IC50). In other words, the sub-micromolar range. Same read-out and setting: the result for `COc1cccc(S(=O)(=O)N[C@H]2CC[C@H]3[C@@H]4CCc5cc(O)ccc5[C@H]4CC[C@]23C)c1` reads 193 nM; that for `C[C@]12CC[C@@H]3c4ccc(O)cc4CC[C@H]3[C@@H]1CC[C@@H]2NS(=O)(=O)c1ccc(Br)cc1`, 190 nM. As to `Cc1ccc(S(=O)(=O)O[C@H]2CC[C@H]3[C@@H]4CCc5cc(O)ccc5[C@H]4CC[C@]23C)cc1`, the IC50 in assay [1] worked out at 293 nM. For `Cc1ccc(S(=O)(=O)N[C@H]2CC[C@H]3[C@@H]4CCc5cc(O)ccc5[C@H]4CC[C@]23C)cc1`, in assay [1], the IC50 was found to be 207 nM.
